Assay results from ChEMBL document CHEMBL3272090, “A new type of anticonvulsant: 1-aryl-3-oxotetrahydroisoquinolines” (J Med Chem, 1977).
The source made the active and inactive calls.

Experiments:
[1] = tested on: Mus musculus; experiment: Neurotoxicity in po dosed mouse by rotarod test; assay type: toxicity, organism-based; settings: in vivo
Method in brief: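 Mice dosed perorally with Tween suspension 3 h before rotarod testing for neurotoxicity. Median effective dose with 95% confidence limits by Litchfield–Wilcoxon method.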

[2] = tested on: Mus musculus; experiment: Anticonvulsant activity in mouse assessed as protection against pentylenetetrazole-induced convulsion at 300 mg/kg, po pretreated for 3 hrs; assay type: functional, organism-based; design: dose 300 mg/kg
Method in brief: (§1)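 Peroral dosing in mice as Tween suspension, 3 h before pentylenetetrazole threshold test (Orloff method). Activity taken as a rise in threshold PTZ dose of at least 50% versus saline-pretreated controls.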

[3] = tested on: Mus musculus; experiment: Anticonvulsant activity in po dosed mouse assessed as protection against maximal electroshock-induced seizures pretreated for 3 hrs; assay type: functional
Method in brief: (§2)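 Mice given compound perorally as a Tween suspension 3 h before maximal electroshock seizure testing (Swinyard method). Median effective dose with 95% confidence limits by Litchfield–Wilcoxon; doses up to 300 mg/kg examined.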

[4] = Acute toxicity in po dosed mouse assessed as mortality after 24 hrs; assay type: organism-based; settings: in vivo
[5] = Protective index, ratio of ED50 for neurotoxicity in po dosed mouse by rotarod test to ED50 for anticonvulsant activity in po dosed mouse assessed as protection against maximal electroshock-induced seizures; assay type: toxicity, organism-based; settings: in vivo, read-out: Ratio ED50
Method in brief: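 Index calculated as rotarod ED50 divided by MES ED50, both from mice dosed perorally in Tween suspension 3 h before testing.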

[6] = tested on: Mus musculus; experiment: Anticonvulsant activity in po dosed mouse assessed as protection against pentylenetetrazole-induced convulsion pretreated for 3 hrs; assay type: functional; method in brief: as §1
[7] = tested on: Mus musculus; experiment: Anticonvulsant activity in mouse assessed as protection against maximal electroshock-induced seizures at 300 mg/kg, po pretreated for 3 hrs; assay type: functional, organism-based; design: dose 300 mg/kg; method in brief: as §2

| Compound | ED50 [1] [mg/kg] | Activity [2] | ED50 [3] [mg/kg] | LD50 at 24 h [4] [mg/kg] | selectivity ratio [5] | ED50 [6] [mg/kg] | Activity [7] |
| --- | --- | --- | --- | --- | --- | --- | --- |
| O=C(CCCN1CCCC1)Nc1ccc(C2NC(=O)Cc3ccccc32)cc1 (configuration not stated) | > 2000 | inactive | 215 | > 2000 | > 9 |  |  |
| CC(C)NCC(=O)Nc1ccc(C2NC(=O)C(C)(C)c3ccccc32)cc1 (configuration not stated) | 1600 |  |  | > 2000 | 59 | 100 |  |
| CCN(CC)CC(=O)Nc1ccc(C2NC(=O)C(C)(C)c3ccccc32)cc1 (configuration not stated) | 1300 | inactive | 90 | 1600 | 15 |  |  |
| CCCNCC(=O)Nc1ccc(C2NC(=O)C(C)c3ccccc32)cc1 (configuration not stated) | 340 |  |  | > 1600 | 15 | 100 |  |
| CC1(C)C(=O)NC(c2ccc(N)cc2)c2ccccc21 (configuration not stated) | 240 |  | 20 | > 1600 | 12 | 100 |  |
| CC(C)C1C(=O)NC(c2ccc(NC(=O)CCCN3CCCC3)cc2)c2ccccc21 (configuration not stated) | 86 | inactive |  | > 1000 |  |  | inactive |
| O=C1NC(=O)C(c2ccccc2)(c2ccccc2)N1 [PHENYTOIN] | 79.5 |  | 5.2 | > 1000 | 15 | 26 |  |
| CNCC(=O)Nc1ccc(C2NC(=O)C(C)(C)c3ccccc32)cc1 (configuration not stated) | 600 | inactive |  | > 2000 | 24 |  |  |
| CCCCNCC(=O)Nc1ccc(C2NC(=O)C(C)(C)c3ccccc32)cc1 (configuration not stated) | 335 | inactive | 23.5 | > 2000 | 14 |  |  |
| CCCNCC(=O)Nc1ccc(C2NC(=O)C(C(C)C)c3ccccc32)cc1 (configuration not stated) | 50 | inactive | 19.6 | 600 | 2.5 |  |  |
| CCNCC(=O)Nc1ccc(C2NC(=O)C(C)(C)c3ccccc32)cc1 (configuration not stated) | 760 |  |  | > 2000 |  |  | inactive |
| CCCNCC(=O)Nc1ccc(C2NC(=O)C(C)(C)c3ccccc32)cc1 (configuration not stated) | 435 |  |  | > 1600 | 14 |  |  |
| CCNCC(=O)Nc1ccc(C2NC(=O)Cc3ccccc32)cc1 (configuration not stated) | 520 |  |  | > 1600 | 51 |  |  |
| CC1C(=O)NC(c2ccc(N)cc2)c2ccccc21 (configuration not stated) | 250 |  | 26 | > 2000 | 10 | 100 |  |
| CC1(C)C(=O)NC(c2ccccc2N)c2ccccc21 (configuration not stated) | > 1000 |  | 110 | > 1000 | > 9 |  |  |
| CCCNCC(=O)Nc1ccc(C2NC(=O)Cc3ccccc32)cc1 (configuration not stated) | 490 |  | 20.6 | 2000 | 24 |  |  |

| Compound | ED50 [1] [mg/kg] | Activity [2] | ED50 [3] [mg/kg] | LD50 at 24 h [4] [mg/kg] | selectivity ratio [5] | ED50 [6] [mg/kg] | Activity [7] |
| --- | --- | --- | --- | --- | --- | --- | --- |
| CC1(C)C(=O)NC(c2ccc(NC(=O)CN)cc2)c2ccccc21 (configuration not stated) | 420 | inactive | 32.5 | > 1000 | 13 |  |  |
| Nc1ccccc1C1NC(=O)Cc2ccccc21 (configuration not stated) | 940 | inactive | 140 | > 2000 | 7 |  |  |
| CCCCN(CCCC)CC(=O)Nc1ccc(C2NC(=O)C(C)(C)c3ccccc32)cc1 (configuration not stated) | 600 | inactive | 62 | > 2000 | 10 |  |  |
| CC1(C)C(=O)NC(c2ccc(NC(=O)CN3CCCCC3)cc2)c2ccccc21 (configuration not stated) | > 2000 | inactive | 62 | > 2000 | > 36 |  |  |
| O=C(CN1CCOCC1)Nc1ccc(C2NC(=O)Cc3ccccc32)cc1 (configuration not stated) | > 1600 | inactive | 55 | > 1600 | > 29 |  |  |
| O=C(CN1CCCCC1)Nc1ccc(C2NC(=O)Cc3ccccc32)cc1 (configuration not stated) | > 2000 |  |  | > 2000 |  | 300 | inactive |
| Cc1ccc2c(c1)C(c1ccc(N)cc1)NC(=O)C2(C)C (configuration not stated) | 1030 |  | 70 | > 1600 | 15 | 300 |  |
| CCCNCC(=O)Nc1ccccc1C1NC(=O)Cc2ccccc21 (configuration not stated) | > 2000 |  | 180 | > 2000 | > 11 | 300 |  |
| CC(C)C1C(=O)NC(c2ccc(N)cc2)c2ccccc21 (configuration not stated) | 358 |  | 20 | > 1600 | 18 | 20 |  |
| Nc1ccc(Cl)c(C2NC(=O)Cc3ccccc32)c1Cl (configuration not stated) | > 1000 | inactive |  | > 1000 |  |  | inactive |
| Cl.Nc1ccc(C2NC(=O)Cc3ccccc32)cc1 (configuration not stated) | 95 |  | 19 | 795 | 5 | 50 |  |
| CC(C)NCC(=O)Nc1ccc(C2NC(=O)Cc3ccccc32)cc1 (configuration not stated) | 270 |  |  | > 1000 | 26 |  |  |
| O=C1Cc2ccccc2C(c2ccccc2)N1 (configuration not stated) | 730 | inactive | 105 | 1060 | 7 |  |  |
| CC1(C)C(=O)NC(c2ccc(NC(=O)CN3CCOCC3)cc2)c2ccccc21 (configuration not stated) | > 1600 |  | 78 | 2000 | > 20 | 300 |  |
| CNCC(=O)Nc1ccc(C2NC(=O)Cc3ccccc32)cc1 (configuration not stated) | 270 |  |  | 600 | 12 |  |  |
| O=C1Cc2ccccc2C(c2ccc(NC(=O)NCc3ccccc3)cc2)N1 (configuration not stated) | > 2000 | inactive | 275 | > 2000 | > 7 |  |  |
